Source: ChEMBL document CHEMBL1135784, “Novel antibiotics for the treatment of gram-positive bacterial infections” (J Med Chem, 2002)
≈ marks a conversion by molar mass, not a printed value.

Columns and labels:
Format in all cases: functional
Streptococcus pyogenes = experiment: Evaluated for its antibacterial activity against Str. Pyogenes wacker
In short: (§1)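 Broth microdilution in AOAC broth with 4% dextrose, with compounds at 0.125-64 µg/mL. Inoculum was a 1:50 dilution of an overnight culture. Incubation at 37 °C with 8-10% CO₂ for about 20 h. MIC read as the first concentration showing no visible growth.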

Staphylococcus aureus [1] = experiment: Evaluated for its antibacterial activity against Staphylococcus aureus 133
In short: (§2)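 Broth microdilution in AOAC broth with 4% dextrose. Compounds tested over 0.125-64 µg/mL. Wells inoculated with a 1:500 dilution of an overnight culture. Plates incubated at 37 °C under 8-10% CO₂ and read after about 20 h. MIC taken as the first concentration with no visible growth.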

Enterococcus faecium = experiment: Evaluated for its antibacterial activity against Enterococcus faecium L4001; in short: as §1
Enterococcus faecalis = experiment: Evaluated for its antibacterial activity against Enterococcus faecalis 18513; in short: as §1
[2] = tested on: Staphylococcus epidermidis; experiment: Evaluated for its antibacteria activity against Staphylococcus epidermidis 18570; in short: as §2
Streptococcus pneumoniae = experiment: Evaluated for its antibacterial activity against Streptococcus pneumoniae G9a
In short: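 For S. pneumoniae, microdilution used BHI broth diluted 1:10 with 10% bovine serum, and compounds at 0.125-64 µg/mL. Wells received a 1:50 dilution of an overnight culture. Plates were kept at 37 °C in 8-10% CO₂ and read after about 20 h. MIC was the lowest concentration without visible growth.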

Escherichia coli = experiment: Evaluated for its inhibitory activity against prokaryotic translation by using Escherichia coli transcription-translation assay
In short: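 Coupled E. coli transcription-translation system with a luciferase reporter; inhibition of bacterial translation measured by luminescence read-out.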

Staphylococcus aureus [3] = experiment: Evaluated for its antibacteria activity against Staphylococcus aureus; in short: as §2

MIC (Streptococcus pyogenes) [µg/mL]	MIC (Staphylococcus aureus [1]) [µg/mL]	MIC (Enterococcus faecium) [µg/mL]	MIC (Enterococcus faecalis) [µg/mL]	MIC [2] [µg/mL]	MIC (Streptococcus pneumoniae) [µg/mL]	IC50 (Escherichia coli) [nM]	MIC (Staphylococcus aureus [3]) [µg/mL]	Compound
0.5 (≈ 1.35 µM)	0.025 (≈ 0.0677 µM)	2 (≈ 5.41 µM)	64 (≈ 173 µM)	0.12 (≈ 0.325 µM)	4 (≈ 10.8 µM)	60		CN(CCC[C@H](N)CC(=O)N(C)C1CN=C(NC(N)=O)NC1=O)C(=N)N (stereo not given in full)
4 (≈ 10.8 µM)	0.8 (≈ 2.17 µM)	16 (≈ 43.3 µM)	64 (≈ 173 µM)	0.13 (≈ 0.352 µM)	16 (≈ 43.3 µM)	500		C/N=C(/N)NCCC[C@H](N)CC(=O)N(C)C1CN=C(NC(N)=O)NC1=O (stereo not given in full)
8	0.4	8	> 64	0.5	32	400		C/N=C(/N)N(C)CCC[C@H](N)CC(=O)N(C)C1CN=C(NC(N)=O)NC1=O.Cl.Cl (stereo not given in full)

Continued, molecule first:

Compound	MIC (Streptococcus pyogenes) [µg/mL]	MIC (Staphylococcus aureus [1]) [µg/mL]	MIC (Enterococcus faecium) [µg/mL]	MIC (Enterococcus faecalis) [µg/mL]	MIC [2] [µg/mL]	MIC (Streptococcus pneumoniae) [µg/mL]	IC50 (Escherichia coli) [nM]	MIC (Staphylococcus aureus [3]) [µg/mL]
CN(C(=O)C[C@@H](N)CCCN=C(N)N)C1CN=C(NC(N)=O)NC1=O (stereo not given in full)	8 (≈ 22.5 µM)	0.25 (≈ 0.703 µM)	2 (≈ 5.63 µM)	> 16	0.25 (≈ 0.703 µM)	16 (≈ 45 µM)		
CC(C)C(=N)NCCC[C@H](N)CC(=O)N(C)C1CN=C(NC(N)=O)NC1=O (stereo not given in full)		3.2 (≈ 8.37 µM)						
CC/N=C(/N)NCCC[C@H](N)CC(=O)N(C)C1CN=C(NC(N)=O)NC1=O (stereo not given in full)		6.3 (≈ 16.4 µM)					12500	
CC(C)/N=C(/N)NCCC[C@H](N)CC(=O)N(C)C1CN=C(NC(N)=O)NC1=O (stereo not given in full)		12.5 (≈ 31.4 µM)					12500	
C/C(N)=N/CCC[C@H](N)CC(=O)N(C)C1CN=C(NC(N)=O)NC1=O (stereo not given in full)	1 (≈ 2.82 µM)	0.2 (≈ 0.564 µM)	16 (≈ 45.1 µM)	> 64	0.2 (≈ 0.564 µM)	16 (≈ 45.1 µM)	100	0.2 (≈ 0.564 µM)
